Data: ChEMBL document CHEMBL1765014, “Non-peptide NK1 receptor ligands based on the 4-phenylpyridine moiety” (Bioorg Med Chem, 2011)
Activity calls are given as the source filed them. The rule behind the calls is not given here.

How the values were obtained:
Substance-P receptor = Substance-P receptor (Homo sapiens, UniProt P25103); test: Displacement of [125I]BH-SP from human recombinant NK1 receptor expressed in CHO cells after 90 mins; type: cell-based
[1] = Antiangiogenic activity in bovine CVEC cell assessed as inhibition of Sar9-SP-sulfone-induced proliferation at 1 uM after 48 hrs by microscopic analysis; type: functional; conditions: Bos taurus
In short: (§1)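 Subconfluent, synchronized bovine CVEC were stimulated with 10 nM Sar9-SP-sulfone, with or without test compound, for 48 h. Fixed and stained cells were counted microscopically as total cell number per well. Results are expressed as % inhibition of agonist-induced proliferation. Data are means ± SEM of three experiments; Student's t test.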

[2] = Antiangiogenic activity in bovine CVEC cell assessed as inhibition of Sar9-SP-sulfone-induced proliferation at 100 nM after 48 hrs by microscopic analysis; type: functional; conditions: Bos taurus; in short: as §1
[3] = Antiangiogenic activity in bovine CVEC cell assessed as inhibition of Sar9-SP-sulfone-induced cell migration at 1 uM after 4 hrs by microscopic analysis; type: functional; conditions: Bos taurus
In short: (§2)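 Bovine post-capillary venular endothelial cells (CVEC), cultured as previously described. Cells migrated toward 10 nM Sar9-SP-sulfone with or without test compound in a Neuroprobe microchemotaxis chamber and were evaluated after 4 h. Results are expressed as % inhibition of Sar9-SP-sulfone-induced activity. Data are means ± SEM of three experiments; Student's t test.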

[4] = Antiangiogenic activity in bovine CVEC cell assessed as inhibition of Sar9-SP-sulfone-induced cell migration at 100 nM after 4 hrs by microscopic analysis; type: functional; conditions: Bos taurus; in short: as §2
CVEC [5] = test: Antiangiogenic activity in bovine CVEC cell assessed as cell proliferation at 100 nM to 1 uM after 48 hrs by microscopic analysis; type: functional, cell-based; conditions: Bos taurus; in short: as §1
CVEC [6] = test: Antiangiogenic activity in bovine CVEC cell assessed as cell migration at 100 nM to 1 uM after 4 hrs by microscopic analysis; type: functional, cell-based; conditions: Bos taurus; in short: as §2
[7] = Antiangiogenic activity in bovine CVEC cell assessed as inhibition of Sar9-SP-sulfone-induced proliferation after 48 hrs by microscopic analysis; type: functional, cell-based; conditions: Bos taurus; in short: as §1
[8] = Antiangiogenic activity in bovine CVEC cell assessed as inhibition of Sar9-SP-sulfone-induced cell migration after 4 hrs by microscopic analysis; type: functional, cell-based; conditions: Bos taurus; in short: as §2

Chain of Substance-P receptor (P25103 whole entry): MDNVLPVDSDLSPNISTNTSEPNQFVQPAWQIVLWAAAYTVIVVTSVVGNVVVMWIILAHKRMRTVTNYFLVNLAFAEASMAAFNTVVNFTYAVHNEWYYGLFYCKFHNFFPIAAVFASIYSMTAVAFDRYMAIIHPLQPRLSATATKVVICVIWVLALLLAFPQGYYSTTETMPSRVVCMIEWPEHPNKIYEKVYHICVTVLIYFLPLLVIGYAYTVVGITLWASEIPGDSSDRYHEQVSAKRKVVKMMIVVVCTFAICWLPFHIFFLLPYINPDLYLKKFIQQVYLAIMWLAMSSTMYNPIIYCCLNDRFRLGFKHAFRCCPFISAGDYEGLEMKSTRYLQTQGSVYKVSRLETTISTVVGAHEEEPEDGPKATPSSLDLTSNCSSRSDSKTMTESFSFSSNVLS

Row | SMILES | IC50 (Substance-P receptor) [nM] | other results
1 | Cc1nc(N2CCN(C)CC2)cc(-c2ccccc2)c1C(=O)NCc1cc(C(F)(F)F)cc(C(F)(F)F)c1 | 53 | inhibition at 1 µM [1]: 76.3%; inhibition at 0.1 µM [2]: 33.5%; inhibition at 1 µM [3]: 100%; inhibition at 0.1 µM [4]: 100%; Activity (CVEC [5]): inactive; Activity (CVEC [6]): inactive
2 | Cc1c(C(=O)NCc2cc(C(F)(F)F)cc(C(F)(F)F)c2)c(-c2ccccc2)cc[n+]1[O-] | 342 | –
3 | Cc1c(C(=O)N(C)Cc2cc(C(F)(F)F)cc(C(F)(F)F)c2)c(-c2ccccc2)cc2nncn12 | 53 | –
4 | Cc1c(C(=O)NCc2cc(C(F)(F)F)cc(C(F)(F)F)c2)c(-c2ccccc2)cc2nnnn12 | 279 | –
5 | Cc1nccc(-c2ccccc2)c1C(=O)N(C)Cc1cc(C(F)(F)F)cc(C(F)(F)F)c1 | 98 | –
6 | Cc1c(C(=O)NCc2cc(C(F)(F)F)cc(C(F)(F)F)c2)c(-c2ccccc2)cc2nncn12 | 698 | –
7 | O=C(NCc1cc(C(F)(F)F)cc(C(F)(F)F)c1)c1cnc2ccccc2c1-c1ccccc1 | 208 | –
8 | CN(Cc1cc(C(F)(F)F)cc(C(F)(F)F)c1)C(=O)c1c(CO)nc2ccccc2c1-c1ccccc1 | 42 | –
9 | Cc1nc2ccccc2c(-c2ccccc2)c1C(=O)NCc1cc(C(F)(F)F)cc(C(F)(F)F)c1 | 257 | –
10 | Cc1nc2ccccc2c(-c2ccccc2)c1C(=O)N(C)Cc1cc(C(F)(F)F)cc(C(F)(F)F)c1 | 19 | –
11 | Cc1c(C(=O)N(C)Cc2cc(C(F)(F)F)cc(C(F)(F)F)c2)c(-c2ccccc2)cc2nnnn12 | 57 | –
12 | Cc1cc(-c2ccccc2)c(C(=O)NCc2cc(C(F)(F)F)cc(C(F)(F)F)c2)c(C)n1 | 434 | –
13 | Cc1nc(Cl)cc(-c2ccccc2)c1C(=O)NCc1cc(C(F)(F)F)cc(C(F)(F)F)c1 | 270 | –
14 | Cc1cc(-c2ccccc2)c(C(=O)N(C)Cc2cc(C(F)(F)F)cc(C(F)(F)F)c2)c(C)n1 | 41 | –
15 | Cc1nc(Cl)cc(-c2ccccc2)c1C(=O)N(C)Cc1cc(C(F)(F)F)cc(C(F)(F)F)c1 | 91 | –
16 | Cc1c(C(=O)N(C)Cc2cc(C(F)(F)F)cc(C(F)(F)F)c2)c(-c2ccccc2)cc[n+]1[O-] | 32 | –
17 | COc1ccccc1CNC(=O)c1c(-c2ccccc2)ccnc1C | – | inhibition at 1 µM [1]: 11%; inhibition at 0.1 µM [2]: 0%; inhibition at 1 µM [3]: 9%; inhibition at 0.1 µM [4]: 0%; IC50 [7]: > 1000 nM; IC50 [8]: > 1000 nM
18 | O=C(NCc1cc(C(F)(F)F)cc(C(F)(F)F)c1)c1c(-c2ccccc2)ccnc1CCl | 235 | –
19 | Cc1nc(N2CCN(C)CC2)cc(-c2ccccc2)c1C(=O)N(C)Cc1cc(C(F)(F)F)cc(C(F)(F)F)c1 | 4.8 | inhibition at 1 µM [1]: 79.7%; inhibition at 0.1 µM [2]: 7.6%; inhibition at 1 µM [3]: 99%; inhibition at 0.1 µM [4]: 100%; Activity (CVEC [5]): inactive; Activity (CVEC [6]): inactive
20 | CN(Cc1cc(C(F)(F)F)cc(C(F)(F)F)c1)C(=O)c1c(-c2ccccc2)ccnc1CCl | 52 | –
21 | O=C(NCc1cc(C(F)(F)F)cc(C(F)(F)F)c1)c1c(CO)nc2ccccc2c1-c1ccccc1 | 227 | –
22 | Cc1nccc(-c2ccccc2)c1C(=O)NCc1cc(C(F)(F)F)cc(C(F)(F)F)c1 | 653 | –
23 | CN(Cc1cc(C(F)(F)F)cc(C(F)(F)F)c1)C(=O)c1cnc2ccccc2c1-c1ccccc1 | 92 | –
